Assay results reported in ChEMBL document CHEMBL2375276, “Antibacterial oxazolidinone analogues having a N-hydroxyacetyl-substituted seven-membered [1,2,5]triazepane or [1,2,5]oxadiazepane C-ring unit” (Eur J Med Chem, 2013).
In brackets after ≈: the same amount, converted by molar mass.

Tests used:
Haemophilus influenzae [1] = assay: Antibacterial activity against Haemophilus influenzae SR27914 clinical isolate assessed as growth inhibition by CLSI broth microdilution method; assay type: functional
How it was run: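 MIC by CLSI broth microdilution using Haemophilus test medium.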

Moraxella catarrhalis [2] = assay: Ratio of linezolid MIC to compound MIC for Moraxella catarrhalis SR26840 clinical isolate; assay type: functional
Enterococcus faecium [3] = assay: Ratio of linezolid MIC to compound MIC for Enterococcus faecium SR7940 clinical isolate; assay type: functional
Streptococcus pneumoniae [4] = assay: Ratio of eperezolid MIC to compound MIC for Streptococcus pneumoniae SR26207 clinical isolate; assay type: functional
Staphylococcus aureus [5] = assay: Antibacterial activity against Staphylococcus aureus SR20549 clinical isolate assessed as growth inhibition by CLSI broth microdilution method; assay type: functional
How it was run: (§1)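 MIC by CLSI broth microdilution in cation-adjusted Mueller-Hinton broth; S. pneumoniae medium supplemented with 5% lysed horse blood.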

Streptococcus pneumoniae [6] = assay: Ratio of linezolid MIC to compound MIC for Streptococcus pneumoniae SR26207 clinical isolate; assay type: functional
Staphylococcus aureus [7] = assay: Antibacterial activity against methicillin-resistant Staphylococcus aureus SR3637 infected in JCL/ICR mouse systemic infection model assessed as mortality administered as iv measured over 7 days; assay type: functional; settings: 168 h
How it was run: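 Five-week-old male JCL/ICR mice (20–25 g), five per group. Infected intraperitoneally with 0.5 or 1.0 mL bacterial suspension (about 100× LD50). Intravenous dosing 1 h post-infection. Mortality followed 7 days; ED50 with 95% confidence limits by logit method.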

Staphylococcus aureus [8] = assay: Ratio of linezolid MIC to compound MIC for Staphylococcus aureus Smith; assay type: functional
Staphylococcus aureus [9] = assay: Antibacterial activity against linezolid-resistant Staphylococcus aureus NRS271 assessed as growth inhibition by CLSI broth microdilution method; assay type: functional
How it was run: (§2)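 MIC by CLSI broth microdilution in cation-adjusted Mueller-Hinton broth. Lowest concentration inhibiting growth taken as MIC.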

Staphylococcus aureus [10] = assay: Ratio of eperezolid MIC to compound MIC for Staphylococcus aureus SR20549 clinical isolate; assay type: functional
Haemophilus influenzae [11] = assay: Ratio of eperezolid MIC to compound MIC for Haemophilus influenzae SR27914 clinical isolate; assay type: functional
Staphylococcus aureus [12] = assay: Ratio of eperezolid MIC to compound MIC for Staphylococcus aureus Smith; assay type: functional
Enterococcus faecalis [13] = assay: Ratio of linezolid MIC to compound MIC for Enterococcus faecalis SR1004 clinical isolate; assay type: functional
Haemophilus influenzae [14] = assay: Ratio of linezolid MIC to compound MIC for Haemophilus influenzae SR27914 clinical isolate; assay type: functional
Staphylococcus aureus [15] = assay: Antibacterial activity against Staphylococcus aureus Smith assessed as growth inhibition by CLSI broth microdilution method; assay type: functional; how it was run: as §1
Staphylococcus aureus [16] = assay: Ratio of linezolid MIC to compound MIC for Staphylococcus aureus SR20549 clinical isolate; assay type: functional
Staphylococcus aureus [17] = assay: Antibacterial activity against methicillin-resistant Staphylococcus aureus SR3637 infected in JCL/ICR mouse systemic infection model assessed as mortality administered as po measured over 7 days; assay type: functional; settings: 168 h
How it was run: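 Five-week-old male JCL/ICR mice (20–25 g), five per group. Infected intraperitoneally with 0.5 or 1.0 mL bacterial suspension (about 100× LD50). Oral dosing 1 h post-infection. Mortality followed 7 days; ED50 with 95% confidence limits by logit method.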

Staphylococcus aureus [18] = assay: Antibacterial activity against methicillin-resistant Staphylococcus aureus SR3637 assessed as growth inhibition by CLSI broth microdilution method; assay type: functional; how it was run: as §2
Enterococcus faecium [19] = assay: Ratio of eperezolid MIC to compound MIC for Enterococcus faecium SR7940 clinical isolate; assay type: functional
Enterococcus faecalis [20] = assay: Antibacterial activity against Enterococcus faecalis SR1004 clinical isolate assessed as growth inhibition by CLSI broth microdilution method; assay type: functional; how it was run: as §1
Moraxella catarrhalis [21] = assay: Antibacterial activity against Moraxella catarrhalis SR26840 clinical isolate assessed as growth inhibition by CLSI broth microdilution method; assay type: functional; how it was run: as §1
Enterococcus faecium [22] = assay: Antibacterial activity against Enterococcus faecium SR7940 clinical isolate assessed as growth inhibition by CLSI broth microdilution method; assay type: functional; how it was run: as §1
Moraxella catarrhalis [23] = assay: Ratio of eperezolid MIC to compound MIC for Moraxella catarrhalis SR26840 clinical isolate; assay type: functional
Enterococcus faecalis [24] = assay: Ratio of eperezolid MIC to compound MIC for Enterococcus faecalis SR1004 clinical isolate; assay type: functional
Streptococcus pneumoniae [25] = assay: Antibacterial activity against Streptococcus pneumoniae SR26207 clinical isolate assessed as growth inhibition by CLSI broth microdilution method; assay type: functional; how it was run: as §1
Cytochrome P450 2D6 = Cytochrome P450 2D6 (Homo sapiens, UniProt P10635); assay: Inhibition of human CYP2D6 assessed as dextromethorphan O-demethylation after 20 mins by LC/MS/MS analysis; assay type: ADME
Cytochrome P450 2D6, sequence (P10635 whole entry): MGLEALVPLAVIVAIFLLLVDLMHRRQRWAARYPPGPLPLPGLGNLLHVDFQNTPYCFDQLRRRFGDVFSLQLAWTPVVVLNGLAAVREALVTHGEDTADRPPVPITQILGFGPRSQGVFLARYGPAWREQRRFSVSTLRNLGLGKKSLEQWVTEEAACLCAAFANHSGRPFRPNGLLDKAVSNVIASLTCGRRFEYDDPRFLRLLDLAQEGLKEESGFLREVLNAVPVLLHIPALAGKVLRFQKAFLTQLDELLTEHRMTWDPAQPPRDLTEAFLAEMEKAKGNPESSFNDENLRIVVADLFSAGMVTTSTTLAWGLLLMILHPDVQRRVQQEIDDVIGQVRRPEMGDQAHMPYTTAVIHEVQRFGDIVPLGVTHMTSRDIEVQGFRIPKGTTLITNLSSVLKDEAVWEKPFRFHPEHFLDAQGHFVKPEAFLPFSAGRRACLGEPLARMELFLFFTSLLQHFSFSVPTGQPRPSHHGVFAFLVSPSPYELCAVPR
How it was run: (§3)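 Human liver microsomes (0.2 mg protein/mL) with 1 mM NADPH in 50 mM HEPES pH 7.4, 10 mM MgCl2, 0.1 mM EDTA. After centrifugation, supernatant metabolite measured by LC/MS/MS. Standard curve from authentic metabolite cocktail added to unincubated reaction mix.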

MAO-B = target: T1, MAO-B (Rattus norvegicus, UniProt P19643); assay: Inhibition of MAO-B in rat forebrain using [14C]PEA as substrate at 30 uM incubated for 20 mins prior to substrate addition measured after 10 mins by liquid scintillation counting analysis relative to control; assay type: tissue-based; settings: probe [14C]PEA
T1 sequence (P19643 whole entry): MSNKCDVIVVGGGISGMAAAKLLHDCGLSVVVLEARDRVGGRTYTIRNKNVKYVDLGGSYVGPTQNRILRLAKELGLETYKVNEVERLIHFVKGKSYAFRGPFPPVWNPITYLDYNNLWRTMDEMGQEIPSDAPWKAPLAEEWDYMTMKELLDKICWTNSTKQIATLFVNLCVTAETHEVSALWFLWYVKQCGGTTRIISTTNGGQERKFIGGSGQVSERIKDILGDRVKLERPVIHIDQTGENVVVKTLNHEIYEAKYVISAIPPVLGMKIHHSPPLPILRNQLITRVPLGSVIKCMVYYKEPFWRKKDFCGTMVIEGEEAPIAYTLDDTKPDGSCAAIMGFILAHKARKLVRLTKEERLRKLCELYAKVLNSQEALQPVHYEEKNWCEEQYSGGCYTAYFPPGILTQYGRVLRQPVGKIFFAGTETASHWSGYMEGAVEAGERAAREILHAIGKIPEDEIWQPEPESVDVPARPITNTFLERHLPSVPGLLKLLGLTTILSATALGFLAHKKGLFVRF

Cytochrome P450 3A4 = Cytochrome P450 3A4 (Homo sapiens, UniProt P08684); assay: Inhibition of human CYP3A4 assessed as terfenadine hydroxylation after 20 mins by LC/MS/MS analysis; assay type: ADME; how it was run: as §3
Cytochrome P450 3A4, sequence (P08684 whole entry): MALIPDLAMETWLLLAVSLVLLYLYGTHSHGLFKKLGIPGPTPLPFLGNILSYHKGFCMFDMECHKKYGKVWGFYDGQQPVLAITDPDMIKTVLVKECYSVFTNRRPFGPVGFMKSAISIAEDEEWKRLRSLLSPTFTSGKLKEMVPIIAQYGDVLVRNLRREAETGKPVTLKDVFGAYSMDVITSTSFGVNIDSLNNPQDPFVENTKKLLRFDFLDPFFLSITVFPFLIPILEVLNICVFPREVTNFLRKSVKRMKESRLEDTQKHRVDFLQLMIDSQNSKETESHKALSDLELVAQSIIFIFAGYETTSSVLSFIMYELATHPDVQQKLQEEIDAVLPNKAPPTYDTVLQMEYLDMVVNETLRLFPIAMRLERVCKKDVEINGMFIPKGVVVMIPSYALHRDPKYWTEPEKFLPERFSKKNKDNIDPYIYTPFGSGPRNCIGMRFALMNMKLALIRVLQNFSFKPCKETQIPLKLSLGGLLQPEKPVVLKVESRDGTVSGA

Cytochrome P450 1A2 = target: T2, Cytochrome P450 1A2 (Homo sapiens, UniProt P05177); assay: Inhibition of human CYP1A2 assessed as ethoxyresorufin O-deethylation after 20 mins by fluorescence plate reader analysis; assay type: ADME
T2 sequence (P05177 whole entry): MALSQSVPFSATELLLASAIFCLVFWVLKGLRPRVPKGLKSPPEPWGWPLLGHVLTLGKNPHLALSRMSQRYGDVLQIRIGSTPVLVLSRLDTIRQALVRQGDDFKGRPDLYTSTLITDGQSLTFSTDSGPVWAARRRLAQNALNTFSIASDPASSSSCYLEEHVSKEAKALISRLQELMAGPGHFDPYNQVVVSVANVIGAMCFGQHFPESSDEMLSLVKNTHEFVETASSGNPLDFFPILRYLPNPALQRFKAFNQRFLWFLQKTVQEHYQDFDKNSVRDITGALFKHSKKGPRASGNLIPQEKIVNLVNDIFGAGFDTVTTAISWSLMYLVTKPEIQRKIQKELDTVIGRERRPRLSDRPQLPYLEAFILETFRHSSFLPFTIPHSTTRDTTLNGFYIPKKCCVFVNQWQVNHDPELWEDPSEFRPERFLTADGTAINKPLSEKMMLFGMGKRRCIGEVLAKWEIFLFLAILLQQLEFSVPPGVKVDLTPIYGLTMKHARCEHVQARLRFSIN
How it was run: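 Human liver microsomes (0.2 mg protein/mL) with 1 mM NADPH in 50 mM HEPES pH 7.4, 10 mM MgCl2, 0.1 mM EDTA. After centrifugation, supernatant read on a fluorescence plate reader. Standard curve from authentic metabolite added to unincubated reaction mix.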

Cytochrome P450 2C9 = Cytochrome P450 2C9 (Homo sapiens, UniProt P11712); assay: Inhibition of human CYP2C9 assessed as tolbutamide hydroxylation after 20 mins by LC/MS/MS analysis; assay type: ADME; how it was run: as §3
Cytochrome P450 2C9, sequence (P11712 whole entry): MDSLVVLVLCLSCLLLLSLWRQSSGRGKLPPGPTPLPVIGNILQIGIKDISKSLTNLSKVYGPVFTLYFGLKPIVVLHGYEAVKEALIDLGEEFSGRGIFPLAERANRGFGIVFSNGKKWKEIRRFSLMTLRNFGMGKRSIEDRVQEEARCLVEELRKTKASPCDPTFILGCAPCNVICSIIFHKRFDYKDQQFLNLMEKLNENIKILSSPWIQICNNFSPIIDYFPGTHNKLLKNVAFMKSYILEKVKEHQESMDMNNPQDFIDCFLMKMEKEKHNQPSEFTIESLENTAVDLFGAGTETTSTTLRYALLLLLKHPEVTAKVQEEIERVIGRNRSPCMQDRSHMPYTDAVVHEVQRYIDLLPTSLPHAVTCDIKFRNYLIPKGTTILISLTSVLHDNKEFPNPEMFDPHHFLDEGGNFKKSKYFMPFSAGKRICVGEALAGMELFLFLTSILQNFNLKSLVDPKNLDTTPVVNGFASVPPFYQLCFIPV

MAO-A = target: T3, MAO-A (Rattus norvegicus, UniProt P21396); assay: Inhibition of MAO-A in rat forebrain using [14C]5-HT as substrate at 30 uM incubated for 20 mins prior to substrate addition measured after 5 mins by liquid scintillation counting analysis relative to control; assay type: tissue-based; settings: probe [14C]5-HT
T3 sequence (P21396 whole entry): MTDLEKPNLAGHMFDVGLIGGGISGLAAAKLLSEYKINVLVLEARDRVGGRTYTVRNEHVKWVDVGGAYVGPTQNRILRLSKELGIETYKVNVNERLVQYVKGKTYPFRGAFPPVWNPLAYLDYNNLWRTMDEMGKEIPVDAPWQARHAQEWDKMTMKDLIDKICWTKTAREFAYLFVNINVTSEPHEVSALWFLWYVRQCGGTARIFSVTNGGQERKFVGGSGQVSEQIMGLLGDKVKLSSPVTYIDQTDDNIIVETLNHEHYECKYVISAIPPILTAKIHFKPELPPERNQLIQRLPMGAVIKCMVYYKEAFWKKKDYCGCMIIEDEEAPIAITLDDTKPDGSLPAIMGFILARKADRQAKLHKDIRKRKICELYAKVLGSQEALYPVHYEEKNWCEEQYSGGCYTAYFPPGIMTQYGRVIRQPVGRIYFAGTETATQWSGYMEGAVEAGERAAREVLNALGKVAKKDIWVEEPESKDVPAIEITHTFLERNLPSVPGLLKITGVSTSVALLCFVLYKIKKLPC

Compound | MIC (Haemophilus influenzae [1]) [µg/mL] | Ratio (Moraxella catarrhalis [2]) | Ratio (Enterococcus faecium [3]) | Ratio (Streptococcus pneumoniae [4]) | MIC (Staphylococcus aureus [5]) [µg/mL] | Ratio (Streptococcus pneumoniae [6]) | ED50 (Staphylococcus aureus [7]) [mg/kg] | Ratio (Staphylococcus aureus [8]) | MIC (Staphylococcus aureus [9]) [µg/mL] | Ratio (Staphylococcus aureus [10]) | Ratio (Haemophilus influenzae [11]) | Ratio (Staphylococcus aureus [12]) | Ratio (Enterococcus faecalis [13]) | MIC (Staphylococcus aureus [15]) [µg/mL] | ED50 (Staphylococcus aureus [17]) [mg/kg] | MIC (Staphylococcus aureus [18]) [µg/mL] | MIC (Enterococcus faecalis [20]) [µg/mL] | MIC (Moraxella catarrhalis [21]) [µg/mL] | MIC (Enterococcus faecium [22]) [µg/mL] | MIC (Streptococcus pneumoniae [25]) [µg/mL] | other results
CC(=S)NC[C@H]1CN(c2cc(F)c(N3CCNN(C(=O)CO)CC3)c(F)c2)C(=O)O1 | 2 (≈ 4.51 µM) | 4 | 4 | 4 | 0.125 (≈ 0.282 µM) | 4 | 2.95 | 4 | 1 (≈ 2.25 µM) | 4 | 4 | 4 | 4 | 0.25 (≈ 0.564 µM) | 9.83 | 0.125 (≈ 0.282 µM) | 0.25 (≈ 0.564 µM) | 0.5 (≈ 1.13 µM) | 0.125 (≈ 0.282 µM) | 0.063 (≈ 0.142 µM) | Ratio (Haemophilus influenzae [14]): 4; Ratio (Staphylococcus aureus [16]): 4; Ratio (Enterococcus faecium [19]): 4; Ratio (Moraxella catarrhalis [23]): 4; Ratio (Enterococcus faecalis [24]): 4
CC(=O)NC[C@H]1CN(c2ccc(N3CCOCC3)c(F)c2)C(=O)O1 [LINEZOLID] | 16 (≈ 47.4 µM) |  |  |  |  |  | 1.73 |  | 32 (≈ 94.9 µM) |  |  |  |  |  | 2.02 |  |  | 8 (≈ 23.7 µM) | 2 (≈ 5.93 µM) |  | IC50 (Cytochrome P450 2D6): > 20 µM; inhibition at 10 min, 30 µM (MAO-B): 70.4%; IC50 (Cytochrome P450 3A4): > 20 µM; IC50 (Cytochrome P450 1A2): > 20 µM; IC50 (Cytochrome P450 2C9): > 20 µM; inhibition at 5 min, 30 µM (MAO-A): 61.3%
CC(=O)NC[C@H]1CN(c2ccc(N3CCN(C(=O)CO)CC3)c(F)c2)C(=O)O1 [EPEREZOLID] | 4 (≈ 10.1 µM) |  |  |  | 1 (≈ 2.54 µM) |  | 1.85 |  | 32 (≈ 81.1 µM) |  |  |  |  | 1 (≈ 2.54 µM) | 4.76 | 1 (≈ 2.54 µM) | 1 (≈ 2.54 µM) | 8 (≈ 20.3 µM) | 2 (≈ 5.07 µM) | 0.125 (≈ 0.317 µM) | IC50 (Cytochrome P450 2D6): > 20 µM; inhibition at 10 min, 30 µM (MAO-B): 20.2%; IC50 (Cytochrome P450 3A4): > 20 µM; IC50 (Cytochrome P450 1A2): > 20 µM; IC50 (Cytochrome P450 2C9): > 20 µM; inhibition at 5 min, 30 µM (MAO-A): 53.6%
CC(=S)NC[C@H]1CN(c2ccc(N3CCNN(C(=O)CO)CC3)c(F)c2)C(=O)O1 | 2 (≈ 4.7 µM) | 4 | 4 | 4 | 0.5 (≈ 1.18 µM) | 4 | 2.95 | 4 | 8 (≈ 18.8 µM) | 4 | 4 | 4 | 4 | 0.25 (≈ 0.588 µM) | > 10 | 0.25 (≈ 0.588 µM) | 0.5 (≈ 1.18 µM) | 1 (≈ 2.35 µM) | 0.5 (≈ 1.18 µM) | ≤ 0.063 | Ratio (Haemophilus influenzae [14]): 4; Ratio (Staphylococcus aureus [16]): 4; Ratio (Enterococcus faecium [19]): 4; Ratio (Moraxella catarrhalis [23]): 4; Ratio (Enterococcus faecalis [24]): 4
